Rows were chosen to be rich in hits. Some 2.9% of all compounds tested hit in one or more screens of this group.
H9c2 TAG inh = reduces triacylglycerol accumulation in H9c2 cells; inhibition, % at 12.5 µM; Nile Red lipid (TAG) fluorescence; cells loaded with 200 µM oleic acid; 230,000 tested, 0.66% active;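 active means pattern-corrected inhibition of lipid staining of at least 50% with the nuclear-stain viability signal not falling by more than 50%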;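 further: 0% = DMSO wells and 100% = triacsin C control wells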
beta cell repl = inducers of beta-cell replication in MIN6 cells | MIN6 cells proliferation, ATPlite luminescence, 48 h; cells starved in 0.2% serum; 100% = growth in 10% serum | 330,000 tested, 0.29% active | proliferation, % at 10 µM | AID 2380;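 active means compounds whose signal lies at least 3.5 SD above the mean of all wells on their plate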;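 further: 0% = DMSO-treated cells in low-serum medium and 100% = 10% serum control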
NR1D1 modulator = modulators of human Rev-erb alpha DNA binding. P20393. Rev-erbα–FITC-DNA binding, fluorescence polarization, 90 min. activity, % at 10 µM. 370,000 tested, 0.79% active. AID 1259318;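 active means activity above about 14%, limit read from the data; passing the limit was not always enough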;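 further: 0% = DMSO wells with 35 nM protein and 100% = DMSO wells with 750 nM protein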
Target sequence (P20393 whole entry, looked up): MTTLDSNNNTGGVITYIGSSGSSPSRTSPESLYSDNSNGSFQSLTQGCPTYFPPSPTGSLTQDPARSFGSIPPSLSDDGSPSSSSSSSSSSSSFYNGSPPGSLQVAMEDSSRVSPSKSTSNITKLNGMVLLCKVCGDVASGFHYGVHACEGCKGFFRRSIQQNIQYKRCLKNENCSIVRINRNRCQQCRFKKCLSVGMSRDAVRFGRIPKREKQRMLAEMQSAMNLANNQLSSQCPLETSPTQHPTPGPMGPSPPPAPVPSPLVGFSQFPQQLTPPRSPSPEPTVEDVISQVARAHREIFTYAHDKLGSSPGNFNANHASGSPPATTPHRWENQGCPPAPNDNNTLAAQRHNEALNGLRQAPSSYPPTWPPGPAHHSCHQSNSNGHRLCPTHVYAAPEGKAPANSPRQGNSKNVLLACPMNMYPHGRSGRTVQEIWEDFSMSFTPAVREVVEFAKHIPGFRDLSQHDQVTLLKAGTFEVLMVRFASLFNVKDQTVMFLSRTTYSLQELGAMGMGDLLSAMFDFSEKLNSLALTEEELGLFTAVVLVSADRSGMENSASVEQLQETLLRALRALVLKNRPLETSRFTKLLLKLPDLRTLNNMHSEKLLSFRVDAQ
T cruzi repl = T. cruzi replication inhibition | T. cruzi beta-gal in NIH3T3, luminescence, 90 h | inhibition, % (no concentration beside the values) | 300,000 tested, 1.4% active | AID 1885;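 active means mean inhibition across valid replicates above about 55%, limit read from the data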;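 further: signal also drops with host cell toxicity which is not excluded here; 0% = plate median of DMSO wells and 100% = zero luminescence signal; higher percent means less beta-gal luminescence so fewer parasites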
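System: mouse NIH/3T3 fibroblasts infected with β-gal-expressing T. cruzi Tulahuen C4 / Input: NIH/3T3 cells, 5,000 per well / Buffer or medium: Low-serum DMEM with 2% FBS / Probe or stimulus: 5000 reporter trypomastigotes per well / Schedule: ≥90 h infection period, 3 h prior cell attachment / Measured by: GalScreen luminescence, 60 min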
iPSC survival up = enhancers of human iPSC single-cell survival. 360,000 tested, 0.044% active. hiPSC single-cell survival, ATPlite luminescence; 100% = ROCK inhibitor wells, 0% = DMSO. survival enhancement, % at 20 µM; in the data active means survival enhancement above about 18%;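 further: cells exposed to compounds for 16 hours before the ATP read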
PG9 Ab binder = small molecules binding HIV-1 gp120 antibody PG9. 360,000 tested, 0.43% active. TR-FRET gp120-PG9 antibody binding. inhibition, % at 6.7 µM. AID 624416; in the data active means inhibition above about 8.5%
PG9 binder conf = PG9 antibody binding, confirmed; 1,500 tested, 90% active; shares compounds with PG9 Ab binder; TR-FRET PG9 antibody binding, biochemical; inhibition, % at 6.7 µM; in the data active means inhibition above about 9%
PGV04 counter = counter-screen for PG9 binders: binding control antibody PGV04; shares compounds with PG9 Ab binder; TR-FRET PGV04 antibody-gp120 binding, biochemical; inhibition, % at 6.7 µM; 1,500 tested, 95% active; AID 651604; in the data active means inhibition above about 9.5%
PG9 bind DR = small molecules binding HIV-1 gp120 antibody PG9; 95 tested, under 10 active; TR-FRET PG9 antibody-gp120 binding inhibition; IC50, µM; shares compounds with PG9 Ab binder; AID 651848; in the data active means IC50 below about 10 µM
PGV04 binding DR = counter-screen for PG9 binders: binding to control antibody PGV04 | shares compounds with PG9 Ab binder | TR-FRET binding to control antibody PGV04 | 95 tested, 20% active | IC50, µM
PG126 binding DR = binds control antibody PG126 in PG9 counter-screen; shares compounds with PG9 Ab binder; 95 tested, 20% active; TR-FRET binding to antibody PG126, counterscreen; AID 651939; IC50, µM
NR1D1 mod conf = confirmation of modulators of human Rev-erb alpha DNA binding | shares compounds with NR1D1 modulator | Rev-erb alpha FITC-DNA binding, fluorescence polarization, 90 min | activation, % at 25 µM | 3,000 tested, 61% active;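 active means activation at or above a set limit, or at least 3 SD above the negative control mean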;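 further: 0% = 35 nM protein with DMSO and 100% = 750 nM protein high control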
RORg DNA counter = RORgamma DNA-binding activity, dose-response counter-screen | shares compounds with NR1D1 modulator | purified RORgamma protein-FITC-DNA binding, fluorescence polarization | IC50, µM | 910 tested, 8% active;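 active means Compounds whose fitted half-maximal concentration for disrupting protein-DNA binding is below 10 micromolar; the record names Rev-erb in its text, so the target is in doubt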
* marks the source's active call; other numbers are inactive results; nt = not tested or not shown. Unless noted, no stated cut-off is given here; in the data, active means IC50 below about 9 µM; inactive means the rest.

SMILES	H9c2 TAG inh	beta cell repl	NR1D1 modulator	T cruzi repl	iPSC survival up	PG9 Ab binder	PG9 binder conf	PGV04 counter	NR1D1 mod conf	others
Nc1c(S(=O)(=O)c2cccc(Cl)c2)c2nc3ccccc3nc2n1CCN1CCOCC1	nt	0	32*	33	6	11*	3	4	4
CC(C)Oc1ccc(CNC(=O)Cn2c(=O)c3cccn3c3cccnc32)cc1	nt	3	1	7	0	-2	nt	nt	nt
Cc1ccccc1NC(=O)C1CCN(c2cc(-c3ccccc3)nc3ncnn23)CC1	-12	-3	7	8	4	8.8*	17*	27*	nt
COc1ccc(Cn2c(-c3ccco3)nc3c(c(=O)c4ccccc4n3C)c2=O)cc1	13	1	-22	12	0	4	nt	nt	nt
CCOC(=O)c1nn(-c2cccc(OC)c2)c2nc(CC)c(C#N)c(=O)n12	nt	-1	37*	-4	2	28*	21*	25*	16
NS(=O)(=O)c1ccc2nc(NC(=O)c3ccc4c(c3)OCCO4)sc2c1	-5	1	33*	-1	0	37*	33*	46*	12
Cc1ccc(NC(=O)c2cc(N3C(=O)CCC3=O)ccc2N2CCOCC2)cc1	-6	1	-2	-28	-1	1	nt	nt	nt
CCOc1ccc(OCCCCN2CCCC2)cc1	0	-2	-3	28	3	-1	nt	nt	nt
N#C/C(C(=O)NCc1ccco1)=C1/SC=C(c2ccccc2)N1c1ccccc1	nt	1	38*	5	0	41*	42*	59*	30*
COc1ccc(/C=C/C(=O)NCc2nc3ccccc3[nH]2)cc1OC	16	0	5	1	0	-1	nt	nt	nt
O=C(CN1CCN(S(=O)(=O)c2ccc(F)cc2)CC1)Nc1ccccc1C(=O)NC1CC1	1	-1	-6	nt	-1	2	nt	nt	nt
COc1ccc(/C=C(/NC(=O)c2cccc([N+](=O)[O-])c2)C(=O)O)cc1OC	5	-3	2	10	3	0	nt	nt	nt
C=CCn1c(SCC(=O)Nc2sccc2C#N)nc2sc(C)c(C)c2c1=O	-22	0	97*	3	-1	11*	26*	44*	63*	RORg DNA counter=>40
NC(=O)c1c(NC(=O)CSc2nc3c(c(C(F)(F)F)n2)CCc2ccccc2-3)sc2c1CCCC2	nt	-3	13	-11	2	nt	nt	nt	nt
CC(=O)c1cnc2cc(-c3ccc(C)cc3)nn2c1C	nt	-2	0	-7	-3	-1	nt	nt	nt
COc1ccc(-c2c(C#N)c(N)nc(Sc3ccc(Cl)cc3)c2C#N)cc1	54*	-4	83*	8	0	31*	97*	95*	48*	PG9 bind DR=8.5*;PGV04 binding DR=4.4*;PG126 binding DR=4.9*;RORg DNA counter=>40
COc1ccc2cc(C#N)c(SCC(=O)NNC(=O)Cc3ccccc3)nc2c1	nt	-2	38*	17	1	27*	24*	52*	12
COC(=O)c1c(-c2ccccc2)csc1NC(=O)c1ccco1	nt	-3	19*	11	-4	17*	9.8*	14*	15
O=C(N/N=C/c1ccc(Cl)cc1Cl)c1cccc(N2CCCC2=O)c1	nt	-5	-3	-2	-1	-1	nt	nt	nt
O=CNc1cc(-c2ccc(C(=O)NC3CC3)cc2)cn2c(-c3ccc(F)cc3)cnc12	-3	nt	-4	nt	-2	-1	nt	nt	nt
CC(C)c1nc2sc3c(=S)nc[nH]c3c2c2c1CCC2	9	-1	16	-18	1	0	nt	nt	nt
Cc1ccc(C(=O)Nc2ccc(NC(=O)c3ccccc3Cl)c(C)c2)cc1	3	nt	9	nt	-2	29*	26*	39*	nt
S=c1[nH]cc(-c2ccc(Cl)cc2)n1Cc1ccccc1	-3	-1	26*	2	0	16*	17*	21*	13
Cn1c(-c2ccc(C=O)s2)nc2c3ccccc3c3ccccc3c21	-14	-3	135*	34	0	8.9*	6	8	114*
O=C(c1ccccc1F)N1CCN(c2ncccn2)CC1	-2	0	1	-6	0	2	nt	nt	nt
SMILES	H9c2 TAG inh	beta cell repl	NR1D1 modulator	T cruzi repl	iPSC survival up	PG9 Ab binder	PG9 binder conf	PGV04 counter	NR1D1 mod conf	others
CCC(=O)c1cn(CC(=O)Nc2cc(C)ccc2C)c2ccccc12	nt	1	32*	2	0	19*	16*	22*	21*
Cc1cc(C)nc(N2CCN(C(=O)CCC(=O)Nc3nnc(C(C)C)s3)CC2)n1	-3	-4	3	12	0	-1	nt	nt	nt
C=C(C)C(=O)Nc1nnc(-c2cccs2)s1	nt	2	2	-9	2	1	nt	nt	nt
CCOc1ccccc1CNC(=O)C1CCN(c2nnc(C)c3c(C)n(-c4ccc(C)cc4)nc23)CC1	nt	-7	44*	57*	0	9.3*	12*	33*	34*	RORg DNA counter=>40
N#Cc1ccsc1NC(=O)COC(=O)c1cc(Br)ccc1O	-6	-6	48*	0	0	34*	38*	60*	32*	RORg DNA counter=>40
Cc1ccc(S(=O)(=O)c2cn(CC(=O)Nc3ccccc3)c3ccc(F)cc3c2=O)cc1	-13	-4	-8	24	-2	14*	17*	25*	nt
CCN(CC)c1ccc(NC(=O)C2=CCN(S(=O)(=O)c3ccc(F)cc3)CC2)c(C)c1	-6	-1	-7	8	0	-3	nt	nt	nt
COc1ccc(C(=O)Nc2scc(-c3ccc(Cl)cc3Cl)c2C(N)=O)cc1	-8	-2	62*	44	-1	9.8*	7	19*	56*	RORg DNA counter=>40
O=C(CN1CCCCC1)Nc1c2c(nc3ccccc13)N(c1ccccc1)CC2	45	-5	109*	9	-2	48*	72*	79*	75*	RORg DNA counter=>40
Cc1ccc(-c2nnc(NCc3nc4ccccc4[nH]3)c3ccccc23)cc1S(=O)(=O)N1CCOCC1	nt	-3	nt	11	-2	nt	nt	nt	nt
